# Compound activity: PubChem BioAssay, several laboratories
# AHR act: activators of human aryl hydrocarbon receptor; P35869; AHR-responsive luciferase reporter cells, luminescence; activation, % at 5 µM; 2.5% of 320,000 active; in the data active means activation above about 47%;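 further: 0% = vehicle wells and 100% = reference agonist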
# SR-BI HDL uptake: inhibitors of mouse SR-BI mediated HDL lipid uptake; 0.96% of 320,000 active; inhibition, % at 12.5 µM; Q61009; ldlA[mSR-BI] CHO cells, DiI-HDL uptake fluorescence, 3 h;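 active means mean replicate inhibition of at least 70% and a set share of replicates each scoring 70 or more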;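 further: 0% = median of neutral control wells and 100% = median of positive control wells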
# Target sequence (Q61009 whole entry, looked up): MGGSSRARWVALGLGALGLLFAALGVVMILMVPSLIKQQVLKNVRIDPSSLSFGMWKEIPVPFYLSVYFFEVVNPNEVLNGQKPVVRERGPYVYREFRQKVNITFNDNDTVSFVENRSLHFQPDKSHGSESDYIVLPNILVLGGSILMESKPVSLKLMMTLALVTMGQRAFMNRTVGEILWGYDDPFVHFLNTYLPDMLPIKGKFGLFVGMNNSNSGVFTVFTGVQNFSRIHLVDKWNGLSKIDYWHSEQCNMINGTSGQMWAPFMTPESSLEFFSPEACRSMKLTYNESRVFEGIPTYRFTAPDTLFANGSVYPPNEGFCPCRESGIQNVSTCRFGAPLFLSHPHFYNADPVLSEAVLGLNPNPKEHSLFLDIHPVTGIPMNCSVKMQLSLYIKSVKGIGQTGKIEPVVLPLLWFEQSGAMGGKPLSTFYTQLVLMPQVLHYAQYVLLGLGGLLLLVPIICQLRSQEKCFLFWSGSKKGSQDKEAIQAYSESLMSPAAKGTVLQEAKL
# SR-BI DiI-HDL act: SR-BI HDL lipid transfer activation. CHO ldlA[mSR-BI] cells, DiI-HDL uptake fluorescence, 3 h; 100 = double the neutral-control signal. 0.096% of 320,000 active. activation, % at 12.5 µM;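 active means mean replicate activation of at least 60% and every replicate at or above 60%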;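 further: 0% = median plate neutral-control signal and 100% = twice that signal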
#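 Material: SR-BI-overexpressing, LDLR-lacking CHO cells | Dosing: Single compound concentration, delivered by pin transfer | Probe or stimulus: Labelled HDL, 10 µg/mL | Signal: Bottom-read cell fluorescence after medium removal, ex 550/em 595 nm | Schedule: 3 h, 37 °C | Evaluation: HDL uptake via cellular fluorescence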
# GASC-1 inh: inhibitors of human GASC-1 (JMJD2C) demethylase; Q9H3R0; GST-JMJD2C(1-420) H3K9me3 demethylation, DELFIA europium; inhibition, % at 2.35 µM; 0.069% of 330,000 active; AID 2099;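 active means more than half of a compound's replicate wells show inhibition beyond 50%, single wells judged on their own value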;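 further: signal counts dimethyl H3K9 product captured on neutravidin plate; 0% = median of DMSO wells and 100% = 0.3 times that DMSO median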
# FXN GAA850 act: activators of GAA850 frataxin (FXN) promoter; HEK293 lucGAA850 FXN promoter luciferase reporter, 24 h; percent of 10 µM SAHA response; activation, % at 6 µM; 0.56% of 360,000 active; AID 540364;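 active means activation above the average of all compounds screened plus 3 SD, cutoff fixed separately per campaign, cut at about 7.5% in these data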;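 further: 0% = DMSO wells and 100% = 10 µM SAHA wells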
# AHR act cf: human AHR activation, confirmation; activation, % at 9 µM; AID 2845; 87% of 2,300 active; human cells, AHR-responsive luciferase reporter, luminescence; shares compounds with AHR act; in the data active means activation above about 49%;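 further: HepG2 hepatoma cells carrying a DRE-driven firefly luciferase reporter; 0% = vehicle wells and 100% = reference agonist wells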
# PXR act counter: activates human PXR in AHR activator counter-screen; activation, % at 11.6 µM; 88% of 2,300 active; cell-based PXR reporter, luciferase luminescence; AID 434939; shares compounds with AHR act; in the data active means activation above about 11%;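 further: human hepatoma DPX-2 cells expressing full-length human PXR; 0% = DMSO and 100% = reference agonist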
# Numbers without * were called inactive; i = inactive; x = no result shown. Compounds with a hit are over-represented: about 3.7% of the library has one in this group of screens.
SMILES,AHR act,SR-BI HDL uptake,SR-BI DiI-HDL act,GASC-1 inh,FXN GAA850 act,AHR act cf,PXR act counter
c1cc(-c2cccs2)nc(-c2cccs2)c1,96.1*,-22.3,22.3,-0.5,0.1,84.0*,16.1*
Cc1nc(CSc2nsc(/C=C/N(C)C)c2C#N)cs1,x,16.6,-16.6,-5.4,3.8,x,x
Cc1ccc(OCc2cc(C(=O)N(C)CCc3nc4ccccc4[nH]3)no2)cc1C,x,50.3,-50.3,-9.2,-0.6,x,x
COc1ccc(-c2oc3ccc(-c4cc(OC)c(OC)c(OC)c4)cc3c2C(=O)c2ccc(OC)nc2)cc1,5.6,44.2,-44.2,-13.1,1.8,x,x
COc1ccc(Br)cc1C(=O)Nc1cccc(NC(=O)c2ccco2)c1,84.4*,19.3,-19.3,-1.8,0.6,97.5*,14.8*
Nn1cc(-c2ccccc2)nc1SCC(=O)Nc1ccc(S(N)(=O)=O)cc1,2.4,x,x,8.9,0.4,x,x
O=C(CCS(=O)(=O)c1cccc2nsnc12)NCc1ccccc1Cl,7.2,-23.1,23.1,6.3,-0.8,x,x
CC1=NN(C(=O)Cn2nc([N+](=O)[O-])cc2C)C(O)(C(F)(F)F)C1 (stereo not given),-1.0,13.5,-13.5,-4.7,3.4,x,x
O=C(c1ccco1)N(CC1CCCO1)c1nc(-c2ccccc2)cs1 (stereo not given),20.1,36.8,-36.8,8.5,1.7,x,x
Cc1c(NC(=O)c2ccco2)cccc1-c1nc2cccnc2s1,109.0*,22.1,-22.1,7.6,0.5,89.6*,14.3*
CC(=O)CCc1ccc(OCC(O)CNCCOc2ccc(C)cc2)cc1 (stereo not given),0.4,-0.6,0.6,5.8,0.0,x,x
CC(C)C[C@H](NC(=O)c1nc[nH]c1C(=O)N1CCN(c2ccccc2)CC1)C(=O)OCc1ccccc1,1.0,-25.8,25.8,-12.7,1.2,x,x
CCCCCc1nnc(N)s1,-1.4,2.5,-2.5,-8.7,3.5,x,x
Nc1n[nH]c(C2CC2)c1N=Nc1ccc(Cl)cc1,80.7*,x,x,-1.1,0.3,100.5*,8.9
CCCc1ccc(-c2c(C)sc(N)c2C#N)cc1,97.2*,x,x,3.5,0.3,104.4*,13.3*
Cc1nn(-c2ccccc2)nc1C(=O)NN,5.8,14.6,-14.6,5.5,-0.6,x,x
Cc1ccc[n+](CC(=O)c2ccc(Br)cc2)c1C,83.1*,-25.0,25.0,-13.2,2.6,47.2*,x
C#CCOCCOCCOCCNc1nc(N2CCN(C(=O)[C@H](CCC(=O)O)n3cc(CN)nn3)CC2)nc(N2CCN(C(=O)[C@H](CCCN=C(N)N)n3cc(C(N)[C@@H](C)CC)nn3)CC2)n1 (stereo not given in full),-0.2,21.2,-21.2,37.6,1.1,x,x
Nc1c(Cl)cc(C2=NCCn3nc4cc([N+](=O)[O-])ccc4c32)cc1Cl,118.0*,59.2,-59.2,21.1,3.1,103.7*,54.3*
c1ccc(-c2c3ccccc3nc3[nH]c4ccccc4c23)cc1,102.7*,3.9,-3.9,-12.0,1.7,67.8*,31.5*
COc1ccc(/C=N/NC(=O)c2nnn(-c3nonc3N)c2CN(C)C2CCCCC2)cc1,4.0,-10.1,10.1,5.9,-0.2,x,x
Cc1cccnc1NC(=O)Nc1ccccc1,3.8,0.4,-0.4,2.8,3.9,x,x
CCC(=O)N/N=c1/sc2ccccc2n1C,36.0,2.6,-2.6,-0.2,-0.5,x,x
CCOc1cc(C2NC(=O)c3ccccc3O2)ccc1OC(C)C (stereo not given),3.4,17.8,-17.8,11.4,4.2,x,x
COc1ccc(NC(=O)c2cccs2)cc1NC(=O)c1ccco1,11.4,44.1,-44.1,-8.2,0.8,x,x
SMILES,AHR act,SR-BI HDL uptake,SR-BI DiI-HDL act,GASC-1 inh,FXN GAA850 act,AHR act cf,PXR act counter
Cc1cccc(NC(=S)N/N=C/c2c[nH]c3ccccc23)c1,134.9*,7.4,-7.4,-4.0,-1.6,87.4*,19.3*
O=C(COC(=O)c1cc(-c2cccc(Br)c2)nc2ccccc12)NCC1CCCO1 (stereo not given),0.2,38.6,-38.6,-5.8,3.4,x,x
Nc1[nH]ncc1C(=O)Nc1cccc(C(F)(F)F)c1,90.7*,-23.1,23.1,10.9,1.8,50.5*,x
CS(=O)(=O)c1ccc(NC(=O)c2cccc(-n3cnnn3)c2)cc1,4.2,12.0,-12.0,13.3,-1.1,x,x
Cc1cc2nc(NC(=O)C3(C)CCN(C)C3)[nH]c2cc1C (stereo not given),x,x,x,x,0.9,x,x
C=C(C)c1cccc(C(C)(C)NC(=O)Nc2ccc(Cl)cn2)c1,90.8*,-13.2,13.2,1.6,2.1,94.5*,73.4*
COc1ccccc1NC(=O)CN(Cc1ccco1)C(=O)c1ccc(N2CCCC2=O)cc1,1.7,8.4,-8.4,x,0.9,x,x
COc1cc(N=Nc2ccc3ccccc3c2)ccc1O,84.2*,-1.7,1.7,17.5,6.8,27.7,12.7*
CN(C)C=Nc1ccc2nn(-c3ccccc3)nc2c1,109.2*,15.9,-15.9,10.4,3.1,116.7*,17.3*
CC(=O)N(Cc1ccccc1)c1nc(-c2ccccc2)cs1,3.2,10.0,-10.0,-3.7,1.4,x,x
CSc1ccccc1NC(=O)CN(C)CC(=O)Nc1ccccc1C(F)(F)F,-0.4,1.5,-1.5,1.0,-0.5,x,x
c1ccc2c(c1)[nH]c1c(N3CCN(C4CCCCC4)CC3)ncnc12,80.2*,-11.5,11.5,-16.1,-0.1,68.2*,14.3*
COc1ccc(N(CC(=O)NCC2CCCO2)C(=O)CCC(=O)Nc2nccs2)cc1 (stereo not given),4.3,-6.9,6.9,2.8,-0.2,x,x
Cc1c(-c2nc(-c3cccnc3)no2)cccc1[N+](=O)[O-],88.5*,1.9,-1.9,10.8,1.7,119.0*,18.9*
Cc1nn(C)c(C(=O)N/N=C/c2cccnc2)c1Br,5.2,-6.8,6.8,3.1,-2.0,x,x
CCCCNC1=CC(=O)C(NCCCC)=CC1=O,x,15.5,-15.5,x,1.6,x,x
c1ccc(-c2ccc3c(c2)c2c4n3CCN=C4CCC2)cc1,92.6*,26.4,-26.4,4.9,3.4,83.6*,11.3*
COc1cccc(CC(=O)OC(C)C(=O)Nc2ncc(Cl)cc2Cl)c1 (stereo not given),2.3,-7.1,7.1,3.7,-1.0,x,x
Brc1cccc2sc(N3CCN(c4ccccc4)CC3)nc12,91.2*,15.5,-15.5,0.8,3.6,108.3*,18.5*
COc1ccc(Br)cc1C(=O)Nc1ccc(N2CCCC2)cc1,104.6*,78.2*,-78.2,48.4,2.8,148.1*,17.7*
CCN(CC(=O)Nc1c(F)cccc1F)C(=O)Cc1ccc2c(c1)CCC2,11.3,-0.4,0.4,3.3,0.3,x,x
CCn1c(=O)c(C(=O)Nc2ncccc2C)c(O)c2ccccc21,111.2*,2.9,-2.9,-6.2,2.6,96.1*,26.4*
O=[N+]([O-])c1cccc(NC(=S)N2CCc3ccccc3C2)c1,104.9*,49.2,-49.1,-0.8,0.9,91.9*,54.0*
